{"source": "ChEMBL document CHEMBL4422632", "about": "“Design of Novel Inhibitors of Human Thymidine Phosphorylase: Synthesis, Enzyme Inhibition, in Vitro Toxicity, and Impact on Human Glioblastoma Cancer” (J Med Chem, 2019)", "key": {"[1]": {"experiment": "Tmax in CF1 mouse at 50 mg/kg, ip by non-compartmental analysis", "type": "ADME, organism-based", "conditions": "in vivo"}, "[2]": {"experiment": "Cytotoxicity against human HepG2 cells assessed as cell viability at 25 uM after 72 hrs by MTT assay relative to control", "type": "cell-based", "conditions": "read-out: Activity", "in_short": "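Cells grown in DMEM with 10% FBS at 37 °C, 5% CO₂; seeded 2 x 10³ cells/well, adhered 24 h, then exposed 72 h. MTT: 1 mg/mL for 3 h, formazan in DMSO, absorbance 595 nm. NRU: neutral red 25 µg/mL in serum-free medium for 3 h, desorbed in ethanol:acetic acid:water. Viability as % of untreated control; mean ± SEM of three to five independent experiments in triplicate.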"}}}
{"compound": "O=c1[nH]c(CNC(CO)CO)c(I)c(=O)[nH]1", "values": [{"measurement": "Tmax", "setting": "[1]", "value": 4.8, "unit": "min"}, {"measurement": "viability at 72 h, 25 µM", "setting": "[2]", "value": 103, "unit": "%"}]}
